The source made the active and inactive calls. The calls are words filed in the database; no cut-off is given here.
Assays:
HeLa = test: Antiproliferative activity against human HeLa cells assessed as inhibition of cell proliferation after 72 hrs by MTT assay; type: functional, cell-based; settings: for IC50: Homo sapiens, HeLa, 72 h
Procedure, shortened: (§1)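 Cells grown as monolayers in DMEM with 10% FBS, 2 mM L-glutamine, penicillin/streptomycin, 37 °C, 5% CO2. Seeded at 5000/well on day 0. Compounds added after 24 h as five serial dilutions (0,01 to 100 µM), DMSO ≤0.1%, then 72 h. MTT read-out converted to percentage growth. IC50 by linear regression; quadruplicates in three experiments.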

[1] = target: T1, DNA topoisomerase 1 (Homo sapiens) (UniProt P11387); test: Inhibition of human topoisomerase 1 assessed as topoisomerase poison activity by measuring generation of open circular DNA using supercoiled pUC19 DNA at 5 to 50 uM by agarose gel electrophoresis
T1 sequence (whole entry): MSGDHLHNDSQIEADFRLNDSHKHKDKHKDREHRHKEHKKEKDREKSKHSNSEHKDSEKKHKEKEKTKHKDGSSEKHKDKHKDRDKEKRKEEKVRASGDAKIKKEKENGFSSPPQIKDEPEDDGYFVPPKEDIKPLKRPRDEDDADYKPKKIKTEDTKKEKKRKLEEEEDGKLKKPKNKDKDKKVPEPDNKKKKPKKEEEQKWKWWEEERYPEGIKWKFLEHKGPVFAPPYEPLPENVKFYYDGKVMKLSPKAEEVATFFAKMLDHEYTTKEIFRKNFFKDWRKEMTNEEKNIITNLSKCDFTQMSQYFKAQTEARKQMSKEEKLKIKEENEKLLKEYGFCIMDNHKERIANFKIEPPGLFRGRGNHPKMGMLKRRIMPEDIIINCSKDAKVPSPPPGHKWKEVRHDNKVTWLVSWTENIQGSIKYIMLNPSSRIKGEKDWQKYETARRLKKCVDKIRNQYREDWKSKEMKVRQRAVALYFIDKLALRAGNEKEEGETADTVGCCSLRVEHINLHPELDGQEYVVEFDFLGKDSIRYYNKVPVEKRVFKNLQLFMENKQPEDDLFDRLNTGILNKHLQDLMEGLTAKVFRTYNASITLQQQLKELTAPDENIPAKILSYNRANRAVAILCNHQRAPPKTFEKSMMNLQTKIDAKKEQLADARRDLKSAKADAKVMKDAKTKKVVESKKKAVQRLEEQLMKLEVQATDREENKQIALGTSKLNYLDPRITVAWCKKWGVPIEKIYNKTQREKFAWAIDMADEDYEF
Procedure, shortened: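 Supercoiled pUC19 plasmid was incubated with human topoisomerase I and graded compound concentrations. Reactions were stopped with SDS and proteinase K. DNA forms were resolved on 1% agarose in TBE (2 h, 120 V), post-stained with ethidium bromide and photographed under UV. Poisoning was read as appearance of nicked DNA, with camptothecin as the positive control.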

Calf thymus DNA [2] = test: Binding affinity to calf thymus DNA assessed as change in melting temperature at drug/ base pair ratio of 0.25 by spectrophotometry; type: nucleic-acid assay; settings: Bos taurus
Procedure, shortened: (§2)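 CT-DNA absorbance followed at 260 nm from 20 to 100 °C, rising 1 °C per min, in BPE buffer, with or without compound at drug/base-pair ratio 0.25 or 0.5. Tm taken as midpoint of the hyperchromic transition from first-derivative plots. ΔTm is Tm with compound minus Tm of DNA alone.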

MCF7 = test: Antiproliferative activity against human MCF7 cells assessed as inhibition of cell proliferation after 72 hrs by MTT assay; type: functional, cell-based; settings: for IC50: Homo sapiens, MCF7, 72 h; procedure, shortened: as §1
HepG2 [3] = test: Antiproliferative activity against human HepG2 cells assessed as inhibition of cell proliferation after 72 hrs by MTT assay; type: functional, cell-based; settings: for IC50: HepG2, 72 h; procedure, shortened: as §1
[4] = Binding affinity to pBluescript 265 bp DNA fragment (unknown origin) assessed binding to AT-rich AATT sequence at 1 to 25 uM incubated for 15 mins by DNase-1 foot printing assay
Procedure, shortened: (§3)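 265 bp EcoRI/PvuII fragment of pBluescript, 3'-end labelled with α[32P]-dATP, incubated with compound (up to 50 µM) for 15 min at 37 °C, then mildly digested with DNase I. Run on 8% denaturing polyacrylamide/8 M urea gels and imaged by phosphor screen. Base positions assigned against a DMS/piperidine G-track.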

[5] = (§4) Antiproliferative activity against human SW620 cells assessed as inhibition of cell proliferation after 72 hrs by MTT assay; type: functional, cell-based, SW-620; settings: Homo sapiens, SW-620, 72 h; procedure, shortened: as §1
SW-620 = test: as §4; type: functional, cell-based; procedure, shortened: as §1
[6] = Binding affinity to pBluescript 265 bp DNA fragment (unknown origin) assessed binding to AT-rich ATTA sequence at 1 to 25 uM incubated for 15 mins by DNase-1 foot printing assay; procedure, shortened: as §3
Calf thymus DNA [7] = test: Binding affinity to calf thymus DNA assessed as change in melting temperature at drug/ base pair ratio of 0.5 by spectrophotometry; type: nucleic-acid assay; settings: Bos taurus; procedure, shortened: as §2
[8] = Binding affinity to pBluescript 265 bp DNA fragment (unknown origin) assessed binding to ACAA sequence at 1 to 25 uM incubated for 15 mins by DNase-1 foot printing assay; procedure, shortened: as §3
Nucleic Acid = test: Induction of DNA intercalation in supercoiled pUC19 DNA in presence of human topoisomerase 1 assessed as effect on topoisomerase 1-mediated DNA relaxation at 50 uM by agarose gel electrophoresis; type: nucleic-acid assay; settings: Escherichia coli
Procedure, shortened: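 Supercoiled pUC19 incubated with human topoisomerase I and graded compound concentrations. Stopped with SDS/proteinase K. DNA forms resolved on 1% agarose in TBE, 2 h at 120 V, stained post-run with ethidium bromide and viewed under UV. Camptothecin was the topo I poison control.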

[9] = Antiproliferative activity against human WI38 cells assessed as inhibition of cell proliferation after 72 hrs by MTT assay; type: cell-based, WI-38; procedure, shortened: as §1
Calf thymus DNA [10] = test: Binding affinity to calf thymus DNA at 50 uM circular dichroism spectroscopy; type: nucleic-acid assay; settings: Bos taurus
Procedure, shortened: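 CD spectra recorded from 480 to 230 nm, 10 mm path, 20 °C, in BPE buffer. CT-DNA (50 µM) incubated with compound rising from 1 to 60 µM or to 80 µM. Compound without DNA served as the control for intrinsic CD.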

[11] = Binding affinity to pBluescript 265 bp DNA fragment (unknown origin) assessed binding to TTGT) sequence at 1 to 25 uM incubated for 15 mins by DNase-1 foot printing assay; procedure, shortened: as §3
HepG2 [12] = test: Induction of cell cycle arrest on human HepG2 cells assessed as accumulation at S phase at 25 uM after 24 hrs by propidium iodide staining based flow cytometry (reference value: 12.0 +/- 10.2%); type: functional
Procedure, shortened: (§5)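 HepG2 or SW620 cells were seeded at 25000 per well. After 24 h they were treated, then harvested 24 or 48 h later. Attached cells were trypsinized, pooled with floating cells, PBS-washed and fixed in 70% ethanol. Cells were stained with PI 1 µg/mL plus RNase A 0.2 µg/mL, and 10 000 events were acquired by flow cytometry. Phase percentages come from DNA histograms, in duplicate, with ANOVA at p < 0.05.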

HepG2 [13] = test: Induction of cell cycle arrest on human HepG2 cells assessed as accumulation at S phase at 10 uM after 24 hrs by propidium iodide staining based flow cytometry (reference value: 12.0 +/- 10.2%); type: functional
HepG2 [14] = test: Induction of cell cycle arrest on human HepG2 cells assessed as accumulation at G1 phase at 10 uM after 24 hrs by propidium iodide staining based flow cytometry (reference value: 61.4 +/- 2.0%); type: functional
HepG2 [15] = test: Induction of cell cycle arrest on human HepG2 cells assessed as accumulation at G1 phase at 25 uM after 48 hrs by propidium iodide staining based flow cytometry (reference value: 62.1 +/- 4.9%); type: functional
HepG2 [16] = test: Induction of cell cycle arrest on human HepG2 cells assessed as accumulation at subG1 phase at 10 uM after 48 hrs by propidium iodide staining based flow cytometry (reference value: 1.9%); type: functional; procedure, shortened: as §5
HepG2 [17] = test: Induction of cell cycle arrest on human HepG2 cells assessed as accumulation at S phase at 10 uM after 48 hrs by propidium iodide staining based flow cytometry (reference value: 6.8 +/- 5.3%); type: functional
HepG2 [18] = test: Induction of apoptosis in human HepG2 cells assessed as enlarged cells level at 25 uM after 24 hrs by Annexin V-Fluos staining based fluorescent microscopy; type: functional, cell-based
Procedure, shortened: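 Cells seeded on chamber slides at 4000 per well and treated 24 h (HepG2 at 25 or 50 µM; SW620 at 50 µM). Incubated 15 min with Annexin V-Fluos reagent plus propidium iodide, washed in PBS, and examined by fluorescence microscopy for morphology and labelling.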

HepG2 [19] = test: Induction of cell cycle arrest on human HepG2 cells assessed as accumulation at subG1 phase at 25 uM after 24 hrs by propidium iodide staining based flow cytometry (reference value: 4.8 +/- 0.6%); type: functional; procedure, shortened: as §5
BJ = test: Antiproliferative activity against human BJ cells assessed as inhibition of cell proliferation after 72 hrs by MTT assay; type: cell-based; settings: 72 h; procedure, shortened: as §1
HepG2 [20] = test: Induction of cell cycle arrest on human HepG2 cells assessed as accumulation at G2/M phase at 25 uM after 48 hrs by propidium iodide staining based flow cytometry (reference value: 31.1 +/- 0.4%); type: functional
HepG2 [21] = test: Induction of cell cycle arrest on human HepG2 cells assessed as accumulation at G1 phase at 25 uM after 24 hrs by propidium iodide staining based flow cytometry (reference value: 61.4 +/- 2.0%); type: functional
HepG2 [22] = test: Induction of cell cycle arrest on human HepG2 cells assessed as accumulation at S phase at 25 uM after 48 hrs by propidium iodide staining based flow cytometry (reference value: 6.8 +/- 5.3%); type: functional; procedure, shortened: as §5
HepG2 [23] = test: Induction of cell cycle arrest on human HepG2 cells assessed as accumulation at subG1 phase at 10 uM after 24 hrs by propidium iodide staining based flow cytometry (reference value: 4.8 +/- 0.6%); type: functional; procedure, shortened: as §5
HepG2 [24] = test: Induction of cell cycle arrest on human HepG2 cells assessed as accumulation at subG1 phase at 25 uM after 48 hrs by propidium iodide staining based flow cytometry (reference value: 1.9%); type: functional; procedure, shortened: as §5
HepG2 [25] = test: Induction of cell cycle arrest on human HepG2 cells assessed as accumulation at G1 phase at 10 uM after 48 hrs by propidium iodide staining based flow cytometry (reference value: 62.1 +/- 4.9%); type: functional
HepG2 [26] = test: Induction of cell cycle arrest on human HepG2 cells assessed as accumulation at G2/M phase at 10 uM after 24 hrs by propidium iodide staining based flow cytometry (reference value: 26.6 +/- 12.2%); type: functional
HepG2 [27] = test: Induction of cell cycle arrest on human HepG2 cells assessed as accumulation at G2/M phase at 25 uM after 24 hrs by propidium iodide staining based flow cytometry (reference value: 26.6 +/- 12.2%); type: functional
HepG2 [28] = test: Induction of cell cycle arrest on human HepG2 cells assessed as accumulation at G2/M phase at 10 uM after 48 hrs by propidium iodide staining based flow cytometry (reference value: 31.1 +/- 0.4%); type: functional

CC(C)NC(=N)c1ccc(/N=C2\c3ccccc3CN2c2ccc(C(=N)NC(C)C)cc2)cc1.Cl
inhibition (HeLa): Dose-dependent effect | IC50 (HeLa): > 100 µM | inhibition [1]: inactive | ΔTm (Calf thymus DNA [2]): 6.3 °C | inhibition (MCF7): Dose-dependent effect | IC50 (MCF7): 53.4 µM | inhibition (HepG2 [3]): Dose-dependent effect | IC50 (HepG2 [3]): 62.2 µM | Activity [4]: Active | IC50 [5]: > 100 µM | inhibition (SW-620): Dose-dependent effect | Activity [6]: Active | ΔTm (Calf thymus DNA [7]): 11.3 °C | Activity [8]: Active | Activity (Nucleic Acid): inactive | IC50 ([9]; Homo sapiens, WI-38, 72 h): 53.9 µM | inhibition (INH) ([9]; human, wi-38, 72 h): Dose-dependent effect | Activity (Calf thymus DNA [10]): Active | Activity [11]: Active

N#Cc1ccc(/N=C2\c3ccccc3CN2c2ccc(C#N)cc2)cc1
Activity (HepG2 [12]): 16.8% | inhibition (HeLa): Dose-dependent effect | IC50 (HeLa): 50 µM | inhibition [1]: inactive | Activity (HepG2 [13]): 26.7% | Activity (HepG2 [14]): 54.1% | inhibition (MCF7): Dose-dependent effect | IC50 (MCF7): 46.1 µM | Activity (HepG2 [15]): 0% | Activity (HepG2 [16]): 5.2% | Activity (HepG2 [17]): 0% | inhibition (HepG2 [3]): Dose-dependent effect | IC50 (HepG2 [3]): 4.68 µM | Activity (HepG2 [18]): Active | Activity (HepG2 [19]): 15.7% | IC50 [5]: 77.2 µM | inhibition (SW-620): Dose-dependent effect | IC50 (BJ; Homo sapiens, BJ): 75.2 µM | inhibition (INH) (BJ; human, bj): Dose-dependent effect | Activity (HepG2 [20]): 100% | Activity (HepG2 [21]): 45.9% | Activity (HepG2 [22]): 0% | Activity (HepG2 [23]): 13.3% | Activity (HepG2 [24]): 5.7% | Activity (HepG2 [25]): 0% | Activity (HepG2 [26]): 19.2% | Activity (HepG2 [27]): 37.3% | Activity (HepG2 [28]): 100%

Source: ChEMBL document CHEMBL3352181, “Novel phenyl and pyridyl substituted derivatives of isoindolines: Synthesis, antitumor activity and DNA binding features” (Eur J Med Chem, 2014)
